pIC50: −log10 of the molar value.
Legend:
[1] = system: SF-539; assay: Cytotoxicity against human SF539 cells; assay type: functional; details: for TGI: read-out: pTGI (converted)
[2] = system: HCC 2998; assay: Cytotoxicity against human HCC2998 cells; assay type: functional; details: for TGI: read-out: pTGI (converted)
[3] = system: OVCAR-4; assay: Cytotoxicity against human OVCAR4 cells; assay type: functional; details: for TGI: read-out: pTGI (converted)
[4] = system: Saccharomyces cerevisiae; assay: Growth inhibition of GTT2-deficient Saccharomyces cerevisiae YLL060C mutant at 20 ug/disc after 24 to 48 hrs by agar diffusion assay; assay type: functional; details: read-out: DIZ
Outline: (§1)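 S. cerevisiae deletion mutants or wild type grown on YPD, seeded into liquid agar medium at an optical density of 0.1. 6 mm paper discs soaked with methanolic compound solution were placed on the plates and incubated at 30 °C. Growth was checked after 1 and 2 days, and the inhibition zone diameter was recorded in mm.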

[5] = system: MDA-MB-468; assay: Cytotoxicity against human MDA-MB-468 cells; assay type: functional; details: for TGI: read-out: pTGI (converted)
[6] = system: T47D; assay: Cytotoxicity against human T47D cells; assay type: functional; details: for TGI: read-out: pTGI (converted)
[7] = system: ACHN; assay: Cytotoxicity against human ACHN cells; assay type: functional; details: for TGI: read-out: pTGI (converted)
[8] = system: LOX IMVI; assay: Cytotoxicity against human LOXIMVI cells; assay type: functional; details: for TGI: read-out: pTGI (converted)
[9] = system: SK-OV-3; assay: Cytotoxicity against human SKOV3 cells; assay type: functional; details: for TGI: read-out: pTGI (converted)
[10] = system: OVCAR-3; assay: Cytotoxicity against human OVCAR3 cells; assay type: functional; details: for TGI: read-out: pTGI (converted)
[11] = system: SF-268; assay: Cytotoxicity against human SF268 cells; assay type: functional; details: for TGI: read-out: pTGI (converted)
[12] = system: EKVX; assay: Cytotoxicity against human EKVX cells; assay type: functional; details: for TGI: read-out: pTGI (converted)
[13] = system: A498; assay: Cytotoxicity against human A498 cells; assay type: functional; details: for TGI: read-out: pTGI (converted)
[14] = system: HL-60; assay: Cytotoxicity against human HL60 cells; assay type: functional; details: for TGI: read-out: pTGI (converted)
[15] = system: BT-549; assay: Cytotoxicity against human BT549 cells; assay type: functional; details: for TGI: read-out: pTGI (converted)
[16] = system: OVCAR-8; assay: Cytotoxicity against human OVCAR8 cells; assay type: functional; details: for TGI: read-out: pTGI (converted)
[17] = Cytotoxicity against human 786-O cells; assay type: functional; details: for GI50 / LC50: 786-0; for TGI: 786-0, read-out: pTGI (converted)
[18] = system: CAKI-1; assay: Cytotoxicity against human Caki1 cells; assay type: functional; details: for TGI: read-out: pTGI (converted)
[19] = system: COLO 205; assay: Cytotoxicity against human COLO205 cells; assay type: functional; details: for CC50: read-out: pLC50 (the source's name) (converted); for TGI: read-out: pTGI (converted)
[20] = system: HCT-116; assay: Cytotoxicity against human HCT116 cells; assay type: functional; details: for TGI: read-out: pTGI (converted)
[21] = system: TK-10; assay: Cytotoxicity against human TK10 cells; assay type: functional; details: for TGI: read-out: pTGI (converted)
[22] = system: A498; assay: Cytotoxicity against human A498 cells after 24 hrs by MTT assay; assay type: functional, cell-based; details: A498, 24 h
Outline: (§2)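 MTT assay. Cells were seeded at 50,000 cells/mL in medium with 10% fetal calf serum and grown for two days at 37 °C, 10% CO2. Serial dilutions of compound were then added for 24 h. MTT was added (final 0.5 mg/mL) for 2 h, and the formazan was pelleted, washed, dissolved in isopropanol with 0.4% HCl and read at 590 nm. IC50 is the concentration giving 50% of untreated-control absorbance, taken from dose-response curves; mean of two parallel experiments.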

[23] = system: MDA-MB-231; assay: Cytotoxicity against human MDA-MB-231 cells; assay type: functional; details: for TGI: read-out: pTGI (converted)
[24] = system: Saccharomyces cerevisiae; assay: Growth inhibition of SOD1-deficient Saccharomyces cerevisiae YJR104C mutant at 20 ug/disc after 24 to 48 hrs by agar diffusion assay; assay type: functional; details: read-out: DIZ; outline: as §1
[25] = system: U-251; assay: Cytotoxicity against human U251 cells; assay type: functional; details: for TGI: read-out: pTGI (converted)
[26] = system: NCI-H23; assay: Cytotoxicity against human NCI-H23 cells; assay type: functional; details: for TGI: read-out: pTGI (converted)
[27] = system: HT-29; assay: Cytotoxicity against human HT-29 cells; assay type: functional; details: for TGI: read-out: pTGI (converted)
[28] = system: Saccharomyces cerevisiae; assay: Growth inhibition of GSH2-deficient Saccharomyces cerevisiae YOL049W mutant at 20 ug/disc after 24 to 48 hrs by agar diffusion assay; assay type: functional; details: read-out: DIZ; outline: as §1
[29] = system: NCI-H322M; assay: Cytotoxicity against human NCI-H322M cells; assay type: functional; details: for TGI: read-out: pTGI (converted)
[30] = system: SR; assay: Cytotoxicity against human SR cells; assay type: functional; details: for TGI: read-out: pTGI (converted)
[31] = system: RPMI-8226; assay: Cytotoxicity against human RPMI8226 cells; assay type: functional; details: for TGI: read-out: pTGI (converted)
[32] = system: MCF7; assay: Cytotoxicity against human MCF7 cells after 24 hrs by MTT assay; assay type: functional, cell-based; details: MCF7, 24 h; outline: as §2

## CC1=C([Se]CC(OC(=O)[C@@H](CSSC(C)(C)C)NC(=O)C(C)(C)C)C(=O)NCCCCCC(=O)OCc2ccccc2)C(=O)c2ccccc2C1=O (stereo partly specified)
[1]
  GI50: 1.91 µM
  LC50: 5.89 µM
  TGI: 3.39 µM
[2]
  GI50: 2.19 µM
  LC50: 7.24 µM
  TGI: 3.98 µM
[3]
  GI50: 1.58 µM
  LC50: 5.62 µM
  TGI: 2.95 µM
[4]
  zone of inhibition at 20 µg/disc: 12 mm
[5]
  GI50: 2.19 µM
  LC50: 8.51 µM
  TGI: 4.37 µM
[6]
  GI50: 2.19 µM
  LC50: > 100 µM
  TGI: 6.46 µM
[7]
  GI50: 2.14 µM
  LC50: 14.5 µM
  TGI: 4.9 µM
[8]
  GI50: 2.57 µM
  LC50: 42.7 µM
  TGI: 7.59 µM
[9]
  GI50: 1.55 µM
  LC50: 5.5 µM
  TGI: 2.95 µM
[10]
  GI50: 1.86 µM
  LC50: 6.17 µM
  TGI: 3.39 µM
[11]
  GI50: 1.91 µM
  LC50: 6.46 µM
  TGI: 3.55 µM
[12]
  GI50: 2.24 µM
  LC50: > 100 µM
  TGI: 5.37 µM
[13]
  GI50: 1.62 µM
  LC50 (50% lethal concentration): 56.2 µM
  TGI: 4.79 µM
[14]
  GI50: 2.51 µM
  LC50: > 100 µM
  TGI: 6.03 µM
[15]
  GI50: 1.78 µM
  LC50: 5.62 µM
  TGI: 3.16 µM
[16]
  GI50: 2 µM
  LC50: 7.08 µM
  TGI: 3.8 µM
[17]
  GI50: 2.09 µM
  LC50: 6.31 µM
  TGI: 3.63 µM
[18]
  GI50: 2.19 µM
  LC50: 9.33 µM
  TGI: 4.57 µM
[19]
  GI50: 1.82 µM
  CC50: 6.76 µM
  TGI: 3.47 µM
[20]
  GI50: 1.55 µM
  LC50: 8.91 µM
  TGI: 3.72 µM
[21]
  GI50: 2.4 µM
  LC50: 8.13 µM
  TGI: 4.47 µM
[22]
  pIC50: 4.89
[23]
  GI50: 1.91 µM
  LC50: 9.33 µM
  TGI: 4.27 µM
[24]
  zone of inhibition at 20 µg/disc: 12 mm
[25]
  GI50: 1.26 µM
  LC50: 6.31 µM
  TGI: 2.82 µM
[26]
  GI50: 2.4 µM
  LC50: > 100 µM
  TGI: 7.08 µM
[27]
  GI50: 2.69 µM
  LC50: > 100 µM
  TGI: 7.41 µM
[28]
  zone of inhibition at 20 µg/disc: 0 mm
[29]
  GI50: 0.398 µM
  LC50: > 100 µM
  TGI: 2.29 µM
[30]
  GI50: 3.8 µM
  LC50: > 100 µM
  TGI: 18.6 µM
[31]
  GI50: 2.34 µM
  LC50: > 100 µM
  TGI: 6.76 µM
[32]
  pIC50: 5.10

## CC1=C([Se]CC(OC(=O)[C@@H](CO)NC(=O)OC(C)(C)C)C(=O)NCCCCCC(=O)OCc2ccccc2)C(=O)c2ccccc2C1=O (stereo partly specified)
[1]
  GI50: 1.7 µM
  LC50: 5.62 µM
  TGI: 3.09 µM
[2]
  GI50: 2 µM
  LC50: 6.17 µM
  TGI: 3.47 µM
[3]
  GI50: 1.55 µM
  LC50: 5.37 µM
  TGI: 2.88 µM
[4]
  zone of inhibition at 20 µg/disc: 12 mm
[5]
  GI50: 1.48 µM
  LC50: 6.76 µM
  TGI: 3.16 µM
[6]
  GI50: 1.62 µM
  LC50: 9.55 µM
  TGI: 3.98 µM
[7]
  GI50: 1.66 µM
  LC50: 5.75 µM
  TGI: 3.09 µM
[8]
  GI50: 1.86 µM
  LC50: 7.41 µM
  TGI: 3.72 µM
[9]
  GI50: 1.29 µM
  LC50: 5.13 µM
  TGI: 2.57 µM
[10]
  GI50: 1.78 µM
  LC50: 5.62 µM
  TGI: 3.16 µM
[11]
  GI50: 1.86 µM
  LC50: 5.75 µM
  TGI: 3.24 µM
[12]
  GI50: 1.82 µM
  LC50: 8.32 µM
  TGI: 3.89 µM
[13]
  GI50: 2.04 µM
  LC50 (50% lethal concentration): 45.7 µM
  TGI: 5.89 µM
[14]
  GI50: 2.04 µM
  LC50: > 100 µM
  TGI: 4.79 µM
[15]
  GI50: 1.74 µM
  LC50: 5.62 µM
  TGI: 3.09 µM
[16]
  GI50: 1.82 µM
  LC50: 6.17 µM
  TGI: 3.39 µM
[17]
  GI50: 2.09 µM
  LC50: 6.03 µM
  TGI: 3.55 µM
[18]
  GI50: 1.82 µM
  LC50: 6.03 µM
  TGI: 3.31 µM
[19]
  GI50: 1.82 µM
  CC50: 6.17 µM
  TGI: 3.31 µM
[20]
  GI50: 1.38 µM
  LC50: 5.37 µM
  TGI: 2.75 µM
[21]
  GI50: 2.04 µM
  LC50: 5.89 µM
  TGI: 3.47 µM
[22]
  pIC50: 5.30
[23]
  GI50: 1.66 µM
  LC50: 6.03 µM
  TGI: 3.16 µM
[24]
  zone of inhibition at 20 µg/disc: 17 mm
[25]
  GI50: 0.933 µM
  LC50: 4.9 µM
  TGI: 2.19 µM
[26]
  GI50: 1.82 µM
  TGI: 4.07 µM
[27]
  GI50: 2.14 µM
  LC50: 7.24 µM
  TGI: 3.98 µM
[28]
  zone of inhibition at 20 µg/disc: 0 mm
[29]
  GI50: 0.417 µM
  LC50: 27.5 µM
  TGI: 1.91 µM
[30]
  GI50: 1.58 µM
  LC50: > 100 µM
  TGI: 6.61 µM
[31]
  GI50: 2.19 µM
  LC50: > 100 µM
  TGI: 5.89 µM
[32]
  pIC50: 5.30

Reference: ChEMBL document CHEMBL2177069, “Novel peptidomimetic compounds containing redox active chalcogens and quinones as potential anticancer agents” (Eur J Med Chem, 2012)
